Arbovirus anti = arbovirus infection inhibition. arbovirus infection cell-based antiviral screen. inhibition, % at 10 µM. 200,000 tested, 0.37% active; in the data active = inhibition above about 30%
ABCG2 block = inhibitors of human ABCG2 transporter, ABCB1 counter-screen. IgMXP3 cells, JC-1 efflux, flow cytometry. 190,000 tested, 0.1% active. inhibition, % at 6.6 µM;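 active = inhibition above 80%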
Target sequence (Q9UNQ0 whole entry, looked up): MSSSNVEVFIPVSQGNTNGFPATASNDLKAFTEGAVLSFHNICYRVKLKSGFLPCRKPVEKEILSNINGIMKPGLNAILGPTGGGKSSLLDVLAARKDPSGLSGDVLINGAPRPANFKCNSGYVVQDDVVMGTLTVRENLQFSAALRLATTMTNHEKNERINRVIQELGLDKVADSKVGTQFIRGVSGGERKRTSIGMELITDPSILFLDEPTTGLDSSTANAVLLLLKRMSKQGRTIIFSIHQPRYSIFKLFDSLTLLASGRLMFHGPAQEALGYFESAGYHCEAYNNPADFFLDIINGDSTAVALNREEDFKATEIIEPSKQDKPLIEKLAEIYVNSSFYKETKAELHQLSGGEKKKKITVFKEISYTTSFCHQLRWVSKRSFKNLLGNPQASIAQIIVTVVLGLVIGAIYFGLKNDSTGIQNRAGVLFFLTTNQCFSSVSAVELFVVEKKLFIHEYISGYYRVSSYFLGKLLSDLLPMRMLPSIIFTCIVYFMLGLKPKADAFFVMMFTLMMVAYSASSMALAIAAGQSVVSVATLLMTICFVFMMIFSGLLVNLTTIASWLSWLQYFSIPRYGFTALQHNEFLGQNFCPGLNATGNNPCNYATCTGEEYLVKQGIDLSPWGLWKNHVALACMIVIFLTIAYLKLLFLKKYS
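Read-out basis: Efflux inhibition in percent versus controls | Test system: ABCG2 IgMXP3 and barcoded ABCB1 CCRF-Adr cell mix | Quantity: 3 million cells/mL in well | Schedule: 10 min at 25 °C | Control set: Nicardipine as high control, DMSO as low control | Reagent: JC-1 as fluorescent efflux pump substrate | Signal: Flow cytometry of retained JC-1 fluorescence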
RAM network inh = blocks the yeast RAM network; inhibition, % at 50 µM; S. cerevisiae dse1pr::URA3 reporter, 5-FOA growth OD615, 2 d; analog-sensitive cbk1-as2 kinase mutant strain; 190,000 tested, 1.8% active;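 active = inhibition above a set limit, 3 SD over mean compound inhibition, cut at about 8.4% in these data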;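 also: inhibition rescues growth on 5-FOA so higher OD means more RAM inhibition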
ABCB1 inh = inhibitors of human ABCB1 transporter, ABCG2 counter-screen | 190,000 tested, 0.067% active | inhibition, % at 6.6 µM | CCRF-Adr cells, JC-1 efflux, flow cytometry; in the data active = inhibition above about 40%;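 also: higher value means more JC-1 retained so stronger ABCB1 efflux block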
Large screens that a line does not name were inactive. Sampled rows, rich in hits. Any-hit rate of the full collection: about 2.3%.

COc1cccc(C(=O)Oc2cc3c4c(c2)C(C)=CC(C)(C)N4C(=O)C3=O)c1	none
O=C(NC(c1ccccc1)c1ccccc1)c1cccc(S(=O)(=O)NCc2ccccc2)c1	RAM network inh 8.6
N/C(=N\OC(=O)COc1ccc2ccccc2c1Br)c1cccnc1	none
CNC(=S)N1N=C(c2ccc(C)cc2)CC1c1ccc(Cl)cc1 (stereo not drawn)	none
COC(=O)c1ccc(C(C(=O)NC2CCCCC2)N(C(=O)Cc2cccs2)C2CC2)cc1 (stereo not drawn)	none
CCCCOc1ccc2c(C)cc(=O)oc2c1OCCCC	RAM network inh 8.8
Cc1ccc2nc(SCc3cccc([N+](=O)[O-])c3)nc(C)c2c1	RAM network inh 11.0
Cn1cnnc1Sc1ccc(/C=C/C(=O)c2ccc(O)cc2)cc1[N+](=O)[O-]	RAM network inh 8.4
O=[N+]([O-])c1ccc(-c2nc(NCc3ccccc3)c3ccccc3n2)cc1	none
CCOC(=O)C1=C(C)N=c2s/c(=C\c3ccncc3)c(=O)n2C1c1ccc2c(c1)OCO2 (stereo not drawn)	none
COc1ccccc1C(=O)N=C1NC(=O)CC2C(=O)NCCN12 (stereo not drawn)	none
O=C(/C=C/c1ccc(OCCCF)cc1)Nc1ccnc(-c2ccncc2)n1	none
Cc1cccc2cc(C#N)c(NCc3ccccc3)nc12	none
O=c1cc(O)c2sc3nc(-c4cccnc4)cc(C(F)(F)F)c3c2[nH]1	none
Cn1nc(C(F)(F)F)c(/C=N/OC(=O)c2ccccc2)c1Sc1ccc(Cl)cc1	RAM network inh 10
O=C(COC(=O)c1ccccc1NS(=O)(=O)c1ccc(Cl)cc1)NCc1ccccc1	RAM network inh 10.7
C=CCn1c(NS(=O)(=O)c2ccccc2)c(S(=O)(=O)c2ccc(C)cc2)c2nc3ccccc3nc21	RAM network inh 11.0
Cc1csc(SCCN2C(=O)c3ccccc3C2=O)n1	none
Cc1ccc(S(=O)(=O)N2CCN(c3ccnc4cc(Cl)ccc34)CC2)cc1C	Arbovirus anti 30
CCOC(=O)C(C)(C)N(Cc1ccccc1C)S(=O)(=O)c1ccc(Cl)c([N+](=O)[O-])c1	RAM network inh 9.3
COc1ccc(NC(=O)c2ccccc2NS(C)(=O)=O)cc1OC	none
COCc1cc(C)nc(SCC(=O)Oc2ccccc2)c1C#N	RAM network inh 9.1
COc1ccc(C(=O)N/N=C/c2cc3ccccc3[nH]c2=S)cc1	RAM network inh 9.5
O=C1S/C(=C\c2ccc(N3CCOCC3)o2)C(=O)N1Cc1ccc(F)cc1	ABCG2 block 106.7
CSc1nc2[nH]c3c(c2c2nnnn12)CCCC3	none
CSCCC(NC(N)=O)C(=O)NCc1ccc(Cl)cc1 (stereo not drawn)	none
COc1ccc(N=c2oc3c(OC)cccc3cc2C(=O)NCc2ccco2)cc1OC	RAM network inh 9.9
Cc1ccc(S(=O)(=O)N2CCN(c3ccnc4cc(Cl)ccc34)CC2)cc1	none
COc1ccc(-c2nc(NC(=O)c3ccc(OCC(=O)N4CCOCC4)c(OC)c3)sc2C)cc1	Arbovirus anti 45, RAM network inh 9.0
c1ccc(C[n+]2cccc(-c3ccccc3)c2)cc1	none
Cc1cc(OCC(=O)OCC(=O)Nc2cc(C(F)(F)F)ccc2N2CCOCC2)ccc1Cl	RAM network inh 9.1
Cc1cc(Oc2ccccc2)nc(-c2ccccc2)n1	none
Cc1cccc(OCC(=O)N/N=C/c2ccccc2C(=O)O)c1	none
Cc1cc(/C=C2/C(=N)N3C(=NC2=O)SN=C3S(C)(=O)=O)c(C)n1-c1ccc(F)cc1	Arbovirus anti 37
COc1cc(/C=C2\SC(=Nc3ccccc3)N(CCc3c[nH]c4ccccc34)C2=O)ccc1OC(C)C(=O)O (stereo not drawn)	none
Cn1nc(C(F)(F)F)c(/C=N/OC(=O)c2ccccc2)c1Cl	none
CCc1ccc(NC(=O)N(Cc2ccco2)C(C)c2cccs2)cc1 (stereo not drawn)	RAM network inh 11.0
C=CCOc1c(Br)cc(/C=N/Nc2ccc(C(=O)O)cc2)cc1OCC	Arbovirus anti 31.4
CN1CC(=O)N(CC(=O)Nc2ccc(F)cc2)c2ccccc2C1=O	none
Cc1ccc(-c2nc(CSc3nc4ccccc4c(=O)n3C)cs2)cc1	RAM network inh 11
CCOC(=O)c1cnc(SC)nc1Oc1cccc(NS(=O)(=O)c2ccc(F)cc2)c1	RAM network inh 9.8
CCOc1ccc(C2=Nc3ccc(Br)cc3C(c3ccc(N4CCOCC4)cc3)=NN2)cc1	RAM network inh 10.1
O=C(N/N=C/c1cccnc1)C12CC3CC(CC(C3)C1)C2	none
CCOC(=O)C1=C(C)N=c2s/c(=C3\C(=O)Nc4ccccc43)c(=O)n2C1c1ccc2c(c1)OCO2 (stereo not drawn)	RAM network inh 10
Cc1ccccc1N1CCN(C(=O)c2ccccc2NC(=O)/C=C\C(=O)O)CC1	none
N#C/C(=C\c1ccc(N2CCCCC2)o1)C(=O)Nc1cccc(Br)c1	ABCG2 block 121.7, ABCB1 inh 60.5
Cc1cc(-c2ccccc2)nc(Oc2cccc(C(F)(F)F)c2)c1S(C)(=O)=O	none

Source: PubChem BioAssay (several laboratories)
